Screening results (PubChem)
OXTR potentiator: human OXTR potentiation. CHO-OTR cells, Fluo-8 calcium fluorescence, potentiator mode; 0% = oxytocin EC15, 100% = EC100. activation, % at 3 µM. hit rate 0.061% among 320,000. P30559. AID 2445;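 active = activation above that plate's cutoff, the mean activation of tested compounds plus 3 SD, cut at about 6.6% in these data, passing the limit was not always enough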;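 also: 100% uses oxytocin at 75 nM as the full agonist control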
Target sequence (P30559 whole entry, looked up): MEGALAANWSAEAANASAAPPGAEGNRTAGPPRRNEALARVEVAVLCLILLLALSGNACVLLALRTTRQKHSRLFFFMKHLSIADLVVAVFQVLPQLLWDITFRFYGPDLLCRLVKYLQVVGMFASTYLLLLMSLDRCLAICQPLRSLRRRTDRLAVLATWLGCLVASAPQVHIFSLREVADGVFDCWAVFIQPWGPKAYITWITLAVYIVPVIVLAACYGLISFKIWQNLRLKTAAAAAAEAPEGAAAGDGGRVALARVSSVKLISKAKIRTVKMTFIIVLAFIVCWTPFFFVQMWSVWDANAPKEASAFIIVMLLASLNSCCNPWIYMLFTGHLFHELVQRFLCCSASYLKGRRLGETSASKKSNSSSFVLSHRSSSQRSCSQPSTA
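System: human OTR in CHO cells / Also added: sub-maximal oxytocin, roughly EC15 / Control set: EC15 oxytocin low, 75 nM oxytocin high / Schedule: 6 min compound pre-incubation at room temperature, 100 s kinetic read / Compound: single-point 3.0 µM / Replication: singlicate / Technique: Fluo-8 calcium dye fluorescence / Read-out basis: % activation of max/min ratio relative to oxytocin controls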
TAAR1 ag: agonists of human TAAR1. CHO RD-HGA16 TAAR1, Fluo-8 calcium fluorescence; vehicle wells 0%, saturating PEA agonist 100%. Q96RJ0. activation, % at 3 µM. hit rate 0.99% among 360,000;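 active = activation above the mean activation of all test compounds in the run plus 3 SD, cut at about 38% in these data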
Target sequence (Q96RJ0 whole entry, looked up): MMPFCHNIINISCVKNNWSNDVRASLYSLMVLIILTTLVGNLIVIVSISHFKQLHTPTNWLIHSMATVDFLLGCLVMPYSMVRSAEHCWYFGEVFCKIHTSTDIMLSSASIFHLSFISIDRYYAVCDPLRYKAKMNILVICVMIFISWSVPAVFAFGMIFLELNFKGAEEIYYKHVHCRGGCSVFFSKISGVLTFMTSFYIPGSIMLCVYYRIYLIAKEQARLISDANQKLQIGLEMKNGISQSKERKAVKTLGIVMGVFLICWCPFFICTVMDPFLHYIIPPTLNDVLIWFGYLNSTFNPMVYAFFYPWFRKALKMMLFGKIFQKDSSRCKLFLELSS
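Assay system: CHO-derived RD-HGA16 cells with stable Gα16 and human TAAR1; timing: 17-24 h seeding, 75 min 37 °C dye, 30 min RT; read-out: % activation from peak over basal fluorescence ratio, DMSO-to-PEA scaled; measured by: kinetic Fluo-8 calcium fluorescence; benchmarks: low control DMSO, high control PEA (EC100); doses: 3 µM single concentration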
V1R ag counter: V1a receptor agonism, counter-screen for OXTR agonists. CHO-V1R cells, Fluo-8 calcium fluorescence, agonist mode; 0% DMSO, 100% 3 nM vasopressin. activation, % at 3 µM. hit rate 0.25% among 320,000. P37288. AID 2797;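 active = activation above the mean activation of all tested compounds plus 3 SD, per screening run, cut at about 20% in these data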;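 also: signal is peak over basal fluorescence ratio across a 100 second FLIPR read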
OXTR ag: agonists of human oxytocin receptor | P30559 | CHO-OTR cells, Fluo-8 calcium fluorescence; normalized: DMSO 0%, oxytocin 100% | activation, % at 3 µM | hit rate 0.32% among 320,000 | AID 2435;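 active = activation above the mean of all tested compounds plus 3 SD, cutoff set per screening run, cut at about 20% in these data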;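 also: peak over basal fluorescence ratio from a 100 s FLIPR kinetic read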
TAAR1 antagonist: antagonists of human TAAR1. CHO RD-HGA16 TAAR1, Fluo-8 calcium fluorescence, antagonist. inhibition, % at 3 µM. hit rate 1.5% among 360,000. AID 624466;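 active = inhibition above a per-plate cutoff, the mean inhibition of test compounds on that plate plus 3 SD, cut at about 49% in these data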;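 also: 0% = DMSO plus EC80 beta-PEA response and 100% = DMSO alone without agonist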
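Test system – hTAAR1-expressing CHO RD-HGA16 cells, Gα16-coupled · Reagent – β-PEA at EC80 concentration, post-compound challenge · Compound dosing – 3 µM, single point · Timing – 140 s kinetic read after compound, 140 s after agonist · Detection – Fluo-8 intracellular calcium dye fluorescence, real-time kinetic reads · Control set – DMSO and EC80 PEA controls · Repeats – n of 1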
TAAR1 ag confirm: confirmation of human TAAR1 agonists; shares compounds with TAAR1 ag; CHO RD-HGA16 TAAR1, Fluo-8 calcium fluorescence; scaled: DMSO 0%, maximal phenethylamine 100%; activation, % at 3 µM; hit rate 82% among 2,400; AID 651783;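 active = activation above a cutoff set at the run's mean compound activation plus 3 SD, cut at about 39% in these data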
Ga16 ag counter: counter-screen for TAAR1 agonists: nonselective agonists in parental cells; CHO-Ga16 parental, Fluo-8 calcium fluorescence; normalized to maximal ATP response, DMSO zero; activation, % at 3 µM; hit rate 50% among 2,400; shares compounds with TAAR1 ag;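 active = activation above the run cutoff, the mean activation over all tested wells plus 3 SD, cut at about 12% in these data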;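 also: 0% = DMSO wells and 100% = maximal ATP response on the peak over basal ratio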
TAAR1 desensitize: counter-screen for human TAAR1 agonists: agonists that desensitize TAAR1; AID 651951; inhibition, % at 3 µM; CHO RD-HGA16 hTAAR1, Fluo-8 calcium, beta-PEA response inhibition; hit rate 46% among 2,400; shares compounds with TAAR1 ag;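 active = inhibition above the run cutoff, the mean inhibition of all test compounds plus 3 SD, cut at about 49% in these data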;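 also: beta-PEA stimulus applied at its EC80; loss of beta-PEA calcium signal after compound pretreatment read as receptor desensitization; 0% = DMSO with beta-PEA at EC80 and 100% = DMSO alone without agonist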
Ga16 antag count: nonselective Ga16 antagonist in TAAR1 agonist counter-screen | shares compounds with TAAR1 ag | CHO-Ga16 ATP-induced calcium, Fluo-8 fluorescence | inhibition, % at 3 µM | hit rate 39% among 2,400 | AID 651952;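 active = inhibition above the plate's mean compound inhibition plus 3 SD, computed per plate, cut at about 22% in these data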;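 also: 0% = EC80 ATP with DMSO and 100% = DMSO wells without ATP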
Starred values were filed as active, the others as inactive; . = no result given. Shown are actives, neighbours in structure and some others; about 2.3% of the full set was active somewhere.

SMILES	OXTR potentiator	TAAR1 ag	V1R ag counter	OXTR ag	TAAR1 antagonist	TAAR1 ag confirm	Ga16 ag counter	TAAR1 desensitize	Ga16 antag count
CCCNC(=O)C1(C)CCN(C(=O)c2cc(F)cc(F)c2)C1 (configuration not stated)	.	0.9	.	.	-19.3	.	.	.	.
Cc1ccc(NC(=O)c2ccc(CSc3nnc(-c4ccncc4)n3C)cc2)cc1	-2.7	2.8	0.2	0.6	-1.2	.	.	.	.
N#Cc1ccc(OCCCN2CCC(C(O)(C3=CCCC3)c3ccccc3)CC2)cc1 (configuration not stated)	.	18.9	.	.	3.3	.	.	.	.
O=C(NCC(c1ccco1)N1CCCCC1)c1ccc(NS(=O)(=O)c2ccc(F)cc2)cc1 (configuration not stated)	-4.5	2.1	1.2	0.4	-3.2	.	.	.	.
CCc1ccc(/C=N/NC(=O)c2nnn(-c3nonc3N)c2C(C)C)cc1	-5.9	132.9*	47.4*	55.3*	80.2*	133.6*	101.3*	96.1*	59.2*
Cc1cccc(C)c1NC(=O)c1csc([C@H]2C[C@H](O)[C@@H](CO)O2)n1	.	3.2	.	.	-21.5	.	.	.	.
CCCc1cc(C(=O)OCC(=O)N(CCC)c2c(N)n(Cc3ccccc3)c(=O)[nH]c2=O)sc1C	-15.9	19.6	0.3	1.4	-5.5	.	.	.	.
O=C(O)C1C2C=CC(C2)C1C(=O)NCCC1=CCCCC1 (configuration not stated)	-0.6	72.4*	1.0	-0.1	71.3*	88.6*	1.8	83.6*	6.5
COc1cc(/C=N/Nc2ccnc(=O)[nH]2)ccc1O	.	5.0	.	.	-10.1	.	.	.	.
O=C(COC(=O)/C=C/c1cccc(F)c1)NC1CCCCCC1	3.1	64.0*	1.7	-1.1	54.5*	87.9*	37.9*	72.4*	19.1
COCCn1cnc2c1c(=O)[nH]c(=O)n2Cc1ccccc1	-10.2	.	0.6	0.3	.	.	.	.	.
COc1cccc(-c2nc(CS(=O)(=O)CC(=O)N3CCc4ccccc4C3)c(C)o2)c1	-8.6	66.6*	2.2	-1.0	0.5	86.9*	2.8	42.6	8.9
Cc1oc(-c2cccs2)nc1CS(=O)CC(=O)NCCc1ccccc1 (configuration not stated)	-4.0	58.1*	0.1	-1.5	-20.9	73.1*	4.1	34.5	4.5
CC(C)C[C@H](NC(=O)c1nc[nH]c1C(=O)NCCCCCNC(=O)OC(C)(C)C)C(=O)OCc1ccccc1	-9.3	11.0	2.5	1.8	41.6	.	.	.	.
Cc1ccccc1CN1[C@@H](CC(C)C)COc2cc(Br)ccc2S1(=O)=O	.	-0.3	.	.	-34.2	.	.	.	.
O=[N+]([O-])c1ccc2nc(-c3cccnc3)[nH]c2c1	-11.0	7.2	1.7	1.2	8.5	.	.	.	.
CC(=NO)c1ccc2c(c1)Cc1cc([N+](=O)[O-])ccc1-2	.	0.7	.	.	-11.0	.	.	.	.
N#C/C(=C/c1ccc(N2CCCCC2)o1)C(=O)Nc1ccc(Cl)cc1	-10.4	312.3*	225.3*	197.2*	108.6*	127.3*	165.7*	95.6*	92.2*
CN1C(C(=O)NCCc2cccs2)CC2Cn3c(nc4ccccc43)C21 (configuration not stated)	-2.4	.	-0.1	-0.1	.	.	-0.2	.	2.4
O=C(O)/C=C/C(=O)NCc1csc2ccccc12	5.5	.	2.9	2.6	.	.	1.8	.	4.4
CCNC(=O)C1(C)CCN(C(=O)c2ccccc2OC(F)(F)F)C1 (configuration not stated)	.	4.4	.	.	-9.5	.	.	.	.
CCOC(=O)c1nc(-c2ccccc2)sc1C(C)=O	1.5	3.6	-0.9	-1.9	-42.4	.	.	.	.
NC(c1csc(NC(=O)Nc2cccc(Cl)c2)n1)c1ccccc1Cl (configuration not stated)	.	52.1*	.	.	34.3	66.2*	27.3*	64.3*	46.6*
O=C(Cc1ccccc1)NC(=S)Nc1cc(C(F)(F)F)ccc1Cl	-13.4	53.2*	12.3	1.3	49.3*	49.0*	20.4*	38.9	18.7
Cc1ccc(-c2c(C(=O)N/N=C/c3ccc(OC(C)C)cc3)nnn2-c2nonc2N)cc1	2.9	130.5*	36.6*	30.5*	70.2*	124.7*	94.3*	57.2*	45.6*
SMILES	OXTR potentiator	TAAR1 ag	V1R ag counter	OXTR ag	TAAR1 antagonist	TAAR1 ag confirm	Ga16 ag counter	TAAR1 desensitize	Ga16 antag count
N#C/C(=C/c1ccc(N2CCOCC2)o1)C(=O)NC1CCCCC1	-8.5	22.7	7.8	12.0	15.6	.	.	.	.
CCNC(=O)c1cc2c(c(-c3cccc(-c4cncnc4)c3)n1)[C@@H](CCO)N(C(C)=O)C2	.	2.5	.	.	-23.2	.	.	.	.
COc1ccc(C(=O)NC(=S)NNC(=O)c2c(-c3ccccc3)noc2C)cc1OC	-17.2	68.2*	28.6*	20.8*	-0.8	69.7*	46.5*	24.1	10.7
COc1ccccc1NC(=O)/C=C/c1cc([N+](=O)[O-])ccc1OC(F)F	-2.2	-2.7	-1.1	-0.3	-8.0	.	.	.	.
CCCCCCCCN1C(=O)[C@@H](CC(=O)NCCc2ccccc2OC)C[C@@]2(C(=O)OC)C1=C[C@H](C1CCCC1)O[C@@H]2C	.	62.2*	.	.	28.2	71.7*	2.7	64.3*	9.2
CN(N=Cc1ccc(N(C)C)cc1)C(=O)c1ccccc1N	.	0.1	.	.	-0.2	.	.	.	.
COC(=O)[C@]12C[C@H](CC(=O)NCCc3ccccc3OC)C(=O)N(Cc3ccccc3)C1=C[C@H](C(C)(C)C)O[C@@H]2C	.	65.1*	.	.	53.8*	79.8*	3.9	52.8*	6.0
O=C(Nc1ccccc1)N1CCc2ccccc2C1	-8.0	47.8*	0.3	1.3	19.7	54.2*	4.9	13.7	4.7
COc1ccccc1NC(=O)C(=O)NCC(c1ccco1)N1CCc2ccccc2C1 (configuration not stated)	-7.7	83.4*	-0.1	-0.2	24.8	64.0*	1.2	7.5	4.2
CC(C)=C1C2CCC1C(C(=O)NCCc1ccccc1)C2C(=O)O (configuration not stated)	-8.0	62.2*	-0.7	-2.1	87.5*	80.1*	3.8	90.0*	4.1
CCOc1ccc(NS(=O)(=O)c2ccc(C(=O)N3CCCCC3)cc2)cc1	-16.2	67.0*	27.8*	24.4*	42.3	66.1*	45.2*	38.9	35.0*
Cc1ccc(NC(=O)N2CCc3ccccc3C2)c(C)c1	-1.5	92.3*	1.4	-1.4	42.9	66.2*	3.0	20.0	11.7
O=C(NCC(c1ccco1)N1CCc2ccccc2C1)c1ccc(F)cc1 (configuration not stated)	-14.0	46.2*	-0.8	-1.8	-17.7	19.4	0.6	0.9	10.9
c1ccc(N/N=C(\Cc2ncc[nH]2)c2ccccc2)cc1	-4.5	.	-0.6	-0.5	.	.	3.9	.	9.4
O=[N+]([O-])c1[nH]cnc1/C=C/c1ccccc1	-5.5	.	4.0	0.9	.	.	3.4	.	13.4
